Measurements published in ChEMBL document CHEMBL1148398, “Design, synthesis, and biological evaluation of thio-containing compounds with serum HDL-cholesterol-elevating properties” (2004).

Key:
Type in all cases: functional
[1] = system: Rattus norvegicus; assay: Percent change in high-density lipoprotein cholesterol following oral administration of compound in normal chow-fed rats at 100 mg/kg/day for 4 days
Method in brief: (§1)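 Chow-fed male Sprague–Dawley CD rats, 60–80 g, gavaged 100 mg/kg/day for 4 days in 1.3% Tween 80/0.25% CMC. Fasted overnight, bled 24 h after the last dose. Total cholesterol and glycerol-blanked triglycerides read enzymatically; lipoproteins by FPLC with cholesterol per fraction. % change versus control; six per group, p < 0.05.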

[2] = system: Rattus norvegicus; assay: Percent change in high-density lipoprotein cholesterol in hypercholesterolemic rats dosed at 100 mg/kg/day for 8 days
[3] = system: Rattus norvegicus; assay: Percent change in very low-density lipoprotein cholesterol following oral administration of compound in normal chow-fed rats at 100 mg/kg/day for 4 days; method in brief: as §1
[4] = system: Rattus norvegicus; assay: Percent change in triglycerides in hypercholesterolemic rats at a dose of 100 mg/kg/day for 8 days
[5] = system: Rattus norvegicus; assay: Percent change in total plasma cholesterol in hypercholesterolemic rats dosed at 100 mg/kg/day for 8 days
[6] = system: Rattus norvegicus; assay: Percent change in triglycerides following oral administration of compound in normal chow-fed rats at 100 mg/kg/day for 4 days; method in brief: as §1
[7] = system: Rattus norvegicus; assay: Percent change in low-density lipoprotein cholesterol following oral administration of compound in normal chow-fed rats at 100 mg/kg/day for 4 days; method in brief: as §1
[8] = system: Rattus norvegicus; assay: Percent change in total plasma cholesterol following oral administration of compound in normal chow-fed rats at 100 mg/kg/day for 4 days; method in brief: as §1

Row | SMILES | Change [1] [%] | Change [2] [%] | Change [3] [%] | Change [4] [%] | Change [5] [%] | Change [6] [%] | Change [7] [%] | Change [8] [%]
1 | CC(C)c1ccccc1N1C(=O)CON(C)C1=S | 98.2 | 95 | -8.3 | -16 | 0 | -52.7 | 32.1 | 92.4
2 | CCN1CC(=O)N(c2ccc3ccccc3c2)C1=S | – | 65 | – | -33 | -18.1 | – | – | –
3 | CCN1CC(=O)N(c2ccccc2C(F)(F)F)C1=S | 103.5 | 116 | 52.6 | 35 | 18 | -6.3 | -13.3 | 67.2
4 | CCN1CC(=O)N(c2ccc(N(C)C)cc2)C1=S | – | 49 | – | -41 | 123 | – | – | –
5 | CCN1CCCC(=O)N(c2ccc(Cl)cc2C)C1=S | – | 15 | – | -15 | 58.8 | – | – | –
6 | CCN1CC(=O)N(c2cc(Cl)ccc2C)C(=S)C1 | – | 10 | – | -27 | 28 | – | – | –
7 | CN1CC(=O)N(C(c2ccccc2)c2ccccc2)C1=S | – | 57 | – | 92 | 3.4 | – | – | –
8 | CCN1CC(=O)N(CCc2ccc(F)cc2)C1=S | – | 49 | – | -17 | -8.8 | – | – | –
9 | CCN1C(=O)C(=O)N(c2cc(Cl)ccc2C)C1=S | 87.6 | 242 | 67.3 | -22 | 32 | – | 71.9 | 123.4
10 | CCN1C(=S)N(c2c(Cl)cccc2Cl)C(=O)C1(C)C | – | -18 | – | -19 | -16 | – | – | –
11 | CCN1CC(=O)N(c2cc(Cl)ccc2OC)C1=S | – | 39 | – | 51 | 24 | – | – | –
12 | CCN1CC(=O)N(c2c(Cl)cccc2Cl)C1=S | 60.2 | 142 | 0 | -37 | 53.4 | -35.8 | 6.8 | 57
13 | CN1OCC(=O)N(c2ccc(Oc3ccccc3)cc2)C1=S | 0 | 102 | -9.1 | -43 | -25 | -20.5 | -20.5 | -13
14 | CN1CC(=O)N(c2cccnc2)C1=S | – | 29 | – | 150 | -11.4 | – | – | –
15 | Cc1ccc(Cl)cc1N1C(=O)CN(C)C1=O | – | -8 | – | -7 | 37 | – | – | –
16 | CN1OCC(=O)N(c2cccc3c2CCC3)C1=S | 81.8 | 192 | 68 | -26 | -2 | -31.2 | 42.3 | 78.5
17 | C#CCN1CC(=O)N(c2c(C)cccc2C)C1=S | 85.1 | 325 | -23 | 0 | -15 | -48.5 | 27.9 | 98
18 | Cc1cc(Cl)ccc1N1C(=O)CON(C)C1=S | 53.4 | 221 | 114.7 | -38 | 4 | -4.3 | 20.8 | 51.4
19 | CN1OCC(=O)N(c2ccc(C(C)(C)C)cc2)C1=S | 61.6 | 170 | 176.5 | -51 | 2 | -24.6 | 2.6 | 62
20 | CCN1CC(=O)N(c2ccc(OC(F)(F)F)cc2)C1=S | 71.4 | 265 | 543.5 | -72 | -1 | 2.8 | 127.5 | 197.6
21 | COC(=O)CCN1CC(=O)N(c2ccc(Cl)cc2C)C1=S | – | 27 | – | -32 | 14 | – | – | –
22 | CCN1CC(=O)N(c2cc(F)ccc2C)C1=S | 102.4 | 112 | 131.6 | -36 | 35 | -6.3 | 14 | 95.2
23 | CCc1cccc(C(C)C)c1N1C(=O)CN(CC)C1=S | 48.7 | 54 | -50 | 5 | -62 | -12.2 | -22.3 | 30.9
24 | CCN1CCC(=O)N(c2cc(Cl)ccc2C)C1=S | – | 76 | – | 44 | 53 | – | – | –
25 | CN1CC(=O)N(c2ccccc2)C1=S | – | 66 | – | 10 | 25 | – | – | –
26 | CCN1CC(=O)N(CCc2ccccc2)C1=S | – | 30 | – | 6 | -14 | – | – | –
27 | CCc1cccc(C)c1N1C(=O)CCN(CC)C1=S | – | 60 | – | 2 | 52 | – | – | –
28 | Cc1ccc(Cl)cc1N1C(=O)C(C)N(C)C1=S (centres undefined) | 67.9 | 220 | 134.7 | -58 | -8 | 207.2 | 800 | 276.5

Row | SMILES | Change [1] [%] | Change [2] [%] | Change [3] [%] | Change [4] [%] | Change [5] [%] | Change [6] [%] | Change [7] [%] | Change [8] [%]
29 | CCCCN1CC(=O)N(c2c(C)cccc2Cl)C1=S | – | 53 | – | -38 | 30 | – | – | –
30 | O=C1CN(Cc2ccccc2)C(=S)N1c1c(Cl)cccc1Cl | – | -2.2 | – | -54 | 25.3 | – | – | –
31 | C=CCN1CC(=O)N(c2c(C)cccc2C)C1=S | 120.4 | 177 | -45.8 | -45 | -5 | -29.9 | -18.8 | 86
32 | Cc1cccc(Cl)c1N1C(=O)CN(C)C1=S | 75.7 | 84 | 89.4 | -56 | 17 | -37.9 | 0 | 71.2
33 | CCN1CC(=O)N(c2cc(C)c(C)cc2C)C1=S | – | 112 | – | -11 | 39 | – | – | –
34 | CCN1CCC(=O)N(c2ccc(C)cc2C)C1=S | – | -3 | – | 2 | 27 | – | – | –
35 | CCN1CC(=O)N(c2ccccc2SC)C1=S | – | 60 | – | -8 | 13 | – | – | –
36 | CN1CC(=O)N(CCCCc2ccccc2)C1=S | – | -21 | – | 41 | -4.3 | – | – | –
37 | CCN1C(=S)N(c2c(C)cccc2Cl)C(=O)C1(C)C | – | -5 | – | -22 | 16 | – | – | –
38 | CCN1CCCC(=O)N(c2cc(Cl)ccc2C)C1=S | – | 50 | – | 14 | 7 | – | – | –
39 | CCN1CCC(=O)N(c2c(Cl)cccc2Cl)C1=S | – | 16 | – | -6 | 42 | – | – | –
40 | CCc1cccc(C(C)C)c1N1C(=O)CCN(CC)C1=S | – | 34 | – | -11 | 2 | – | – | –
41 | Cc1cccc(Cl)c1N1C(=O)CN(c2ccccc2)C1=S | – | 39 | – | 16 | 2.2 | – | – | –
42 | CCN1C(=S)N(c2cc(Cl)ccc2C)C(=O)C1(C)C | – | -9 | – | 15 | 0 | – | – | –
43 | CCN1C(=O)C(=O)N(c2ccc(F)cc2)C1=S | – | 23 | – | -48 | 44 | – | – | –
44 | Cc1ccc(Cl)cc1N1C(=O)C(=O)N(C)C1=S | – | 196 | – | -26 | 44 | – | – | –
45 | CCN1C(=S)N(c2c(C)cccc2C)C(=O)C1(C)C | – | -2 | – | 17 | 13 | – | – | –
46 | CCN1C(=S)N(c2cc(Cl)ccc2C)C(=O)C1c1ccccc1 (centres undefined) | – | 187 | – | 76 | 60 | – | – | –
47 | CCN1CC(=O)N(c2ccc(F)cc2)C1=S | – | 59 | – | -18 | 78 | – | – | –
48 | CN1CC(=O)N(Cc2ccccc2Cl)C1=S | – | 23 | – | 11 | 14 | – | – | –
49 | CCN1C(=S)N(c2ccc(F)cc2)C(=O)C1c1ccccc1 (centres undefined) | – | 67 | – | 35 | 31 | – | – | –
50 | CCN1C(=S)N(c2c(Cl)cccc2Cl)C(=O)C1c1ccccc1 (centres undefined) | – | 39 | – | 25 | 18 | – | – | –
51 | CN1CC(=O)N(CCN2CCCCC2)C1=S | – | -40 | – | 33 | -3.3 | – | – | –
52 | CCN1CC(=O)N(C2CCCCC2)C1=S | – | 5.4 | – | 28 | -7.4 | – | – | –
53 | CCN1CC(=O)N(c2cc(Cl)ccc2C)/C1=N/C#N | – | 17 | – | -25 | 15 | – | – | –
54 | CN1CC(=O)N(CCc2ccc(Cl)cc2)C1=S | – | -15.5 | – | 24 | -10.2 | – | – | –
55 | Cc1ccc(CCN2C(=O)CN(C)C2=S)cc1 | – | -26.6 | – | 27 | -11 | – | – | –
